Results published in ChEMBL document CHEMBL1142556, “cis-parthenolid-9-one from Anvillea garcinii” (2000).
In brackets after ≈: the same amount, converted by molar mass.

Experiments:
[1] = Cytotoxicity against human lung cancer cells; format: functional, Cancer cell lines; settings: for EC50: Homo sapiens, Cancer cell lines, read-out: ED50 (the source's name)
Procedure, shortened: (§1)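 Tested in vitro by the National Cancer Institute screen. Values are averages over each cell-line subpanel. Potency is reported two ways: C50, the half-maximal effective dose in μmol/L, and ED50, the dose that inhibits net cell growth to 50% of control growth in μg/mL.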

[2] = Cytotoxicity against human prostate cancer cells; format: functional, Cancer cell lines; settings: for EC50: Homo sapiens, Cancer cell lines, read-out: ED50 (the source's name); procedure, shortened: as §1
[3] = Cytotoxicity against human breast cancer cells; format: functional, Cancer cell lines; settings: for EC50: Homo sapiens, Cancer cell lines, read-out: ED50 (the source's name); procedure, shortened: as §1
[4] = Cytotoxicity against human renal cancer cells; format: functional, Cancer cell lines; settings: for EC50: Homo sapiens, Cancer cell lines, read-out: ED50 (the source's name); procedure, shortened: as §1
[5] = Cytotoxicity against human ovarian cancer cells; format: functional, Cancer cell lines; settings: for EC50: Homo sapiens, Cancer cell lines, read-out: ED50 (the source's name); procedure, shortened: as §1
[6] = Cytotoxicity against human central nervous system cancer cells; format: functional, Cancer cell lines; settings: for EC50: Homo sapiens, Cancer cell lines, read-out: ED50 (the source's name); procedure, shortened: as §1
[7] = Cytotoxicity against human melanoma cells; format: functional, Melanoma cell; settings: for EC50: Homo sapiens, Melanoma cell, read-out: ED50 (the source's name); procedure, shortened: as §1
[8] = Cytotoxicity against human colon cancer cells; format: functional, Cancer cell lines; settings: for EC50: Homo sapiens, Cancer cell lines, read-out: ED50 (the source's name); procedure, shortened: as §1
[9] = Cytotoxicity against human leukemia cells; format: functional, Leukemia cell; settings: for EC50: Homo sapiens, Leukemia cell, read-out: ED50 (the source's name); procedure, shortened: as §1

Question: Which C50 [1] does the source give for `C=C1C(=O)O[C@H]2[C@H]1CC(=O)/C(C)=C/CC[C@@]1(C)O[C@@H]21` here?
Answer: 1.8 µmol/L

Question: And the EC50 [1]?
Answer: 0.47 µg/mL (≈ 1.79 µM)

Question: And the C50 [2]?
Answer: 2.2 µmol/L

Question: What about the EC50 [2] of the same compound?
Answer: 0.57 µg/mL (≈ 2.17 µM)

Question: And the C50 [3]?
Answer: 0.6 µmol/L

Question: What about the EC50 [3] of the same compound?
Answer: 0.16 µg/mL (≈ 0.61 µM)

Question: And the C50 [4]?
Answer: 0.41 µmol/L

Question: And the EC50 [4]?
Answer: 0.11 µg/mL (≈ 0.419 µM)

Question: What about the C50 [5] of the same compound?
Answer: 1.4 µmol/L

Question: And the EC50 [5]?
Answer: 0.37 µg/mL (≈ 1.41 µM)

Question: What about the C50 [6] of the same compound?
Answer: 2.9 µmol/L

Question: What about the EC50 [6] of the same compound?
Answer: 0.76 µg/mL (≈ 2.9 µM)

Question: What about the C50 [7] of the same compound?
Answer: 0.57 µmol/L

Question: What about the EC50 [7] of the same compound?
Answer: 0.15 µg/mL (≈ 0.572 µM)

Question: And the C50 [8]?
Answer: 0.32 µmol/L

Question: What about the EC50 [8] of the same compound?
Answer: 0.08 µg/mL (≈ 0.305 µM)

Question: And the C50 [9]?
Answer: 0.08 µmol/L

Question: And the EC50 [9]?
Answer: 0.02 µg/mL (≈ 0.0762 µM)

Question: Which C50 [1] does the source give for `C=C1C(=O)O[C@H]2[C@H]1CC(=O)/C(C)=C\CC[C@@]1(C)O[C@@H]21` here?
Answer: 13.4 µmol/L

Question: What about the EC50 [1] of the same compound?
Answer: 3.51 µg/mL (≈ 13.4 µM)

Question: What about the C50 [2] of the same compound?
Answer: 14.4 µmol/L

Question: And the EC50 [2]?
Answer: 3.77 µg/mL (≈ 14.4 µM)

Question: What about the C50 [3] of the same compound?
Answer: 9.81 µmol/L

Question: What about the EC50 [3] of the same compound?
Answer: 2.57 µg/mL (≈ 9.8 µM)

Question: What about the C50 [4] of the same compound?
Answer: 8.05 µmol/L

Question: What about the EC50 [4] of the same compound?
Answer: 2.11 µg/mL (≈ 8.04 µM)

Question: What about the C50 [5] of the same compound?
Answer: 11.9 µmol/L

Question: And the EC50 [5]?
Answer: 3.13 µg/mL (≈ 11.9 µM)

Question: What about the C50 [6] of the same compound?
Answer: 17.1 µmol/L

Question: And the EC50 [6]?
Answer: 4.47 µg/mL (≈ 17 µM)

Question: What about the C50 [7] of the same compound?
Answer: 10.6 µmol/L

Question: What about the EC50 [7] of the same compound?
Answer: 2.77 µg/mL (≈ 10.6 µM)

Question: What about the C50 [8] of the same compound?
Answer: 7.3 µmol/L

Question: What about the EC50 [8] of the same compound?
Answer: 1.91 µg/mL (≈ 7.28 µM)

Question: What about the C50 [9] of the same compound?
Answer: 1.94 µmol/L

Question: What about the EC50 [9] of the same compound?
Answer: 0.51 µg/mL (≈ 1.94 µM)
